The list is not random: actives were taken first. Their share in the collection is about 3.5%.
MrgX1 ag = agonists of human MrgX1 receptor; Q96LB2; MrgX1-HEK293 cells, Fluo-4 calcium fluorescence, agonist mode; stronger effect = higher value; B-score at 10 µM; hit rate 0.44% among 310,000; AID 588627;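 active = calcium response B-score plate-corrected fluorescence ratio at least 3 library SD, with starting fluorescence B-score inside 5 SD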
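Test system: Stable human MrgX1 HEK293 cell line | Schedule: Overnight plating before 1 h dye loading | Read-out basis: Baseline-normalised fluorescence change ratio, B-scored | Detection: Kinetic calcium dye fluorescence, Fluo-4 NW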
RGS4 pot = potentiators or activators of RGS4. HEK293 M3R/inducible RGS4, carbachol calcium flux Fluo4; stronger effect = lower value. B-score at 10 µM. hit rate 0.92% among 310,000;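 active = B-score of the integrated calcium signal more than 4 SD below the library mean, with starting fluorescence not abnormally high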;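 note: negative B-score means reduced calcium response which marks RGS4 activation or potentiation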
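Assay system: Inducible-RGS4 HEK293 cells carrying M3 receptor | Schedule: Compound preincubation 20 min at room temperature before agonist | Signal: Kinetic calcium fluorescence imaging with Fluo4-AM dye, 2 µM | Read-out basis: B score from integrated fluorescence ratio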
MrgX1 antag = blocks BAM8-22 activation of human MrgX1 receptor; Q96LB2; MRGX1-HEK293 calcium flux, Fluo-4, BAM8-22 antagonism; stronger effect = lower value; B-score at 10 µM; hit rate 1.3% among 310,000;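 active = calcium-response B-score plate-corrected more than 3 library SD below zero, starting fluorescence within 5 deviations, no agonist response on first addition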;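 note: peak minus trough fluorescence over baseline after final BAM8-22 challenge near maximal dose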
RGS4 inh = human RGS4 inhibition | AID 463165 | hit rate 0.45% among 310,000 | P49798 | B-score at 10 µM | HEK293 M3R/RGS4 inducible, Fluo-4 calcium flux; stronger effect = higher value; triggered by carbachol at its EC20;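 active = B-score, a plate-corrected calcium signal, over three deviations above library mean, with baseline fluorescence within five deviations of library mean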;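 note: RGS4 expression induced by doxycycline in cells with stable M3 receptor; B-score is computed from the integrated fluorescence ratio over baseline after carbachol; higher B-score means a larger calcium signal and so more RGS4 inhibition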
Target sequence (P49798 whole entry, looked up): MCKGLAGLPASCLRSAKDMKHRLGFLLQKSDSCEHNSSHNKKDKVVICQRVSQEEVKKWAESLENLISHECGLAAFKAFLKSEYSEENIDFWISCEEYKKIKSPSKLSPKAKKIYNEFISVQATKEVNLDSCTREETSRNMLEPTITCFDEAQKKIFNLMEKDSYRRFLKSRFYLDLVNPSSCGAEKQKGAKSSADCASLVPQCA
MrgX1 allo act = human MrgX1 positive allosteric modulation, primary screen; Q96LB2; MrgX1-HEK293, Fluo-4 calcium flux, FDSS; stronger effect = higher value; B-score at 10 µM; hit rate 0.63% among 310,000;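 active = plate-corrected calcium response at least 3 library SD above typical, normal starting fluorescence, not activating the receptor alone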;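 note: compound read alongside a low EC10 to EC30 dose of BAM8-22 agonist; peak minus trough fluorescence over baseline measured at the second addition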
MrgX1 ant reconf = confirmation of human MrgX1 receptor antagonists | remaining BAM8-22 calcium response % of control (stronger effect = lower value), % at 10 µM | AID 602420 | shares compounds with MrgX1 antag | hit rate 19% among 2,300 | MrgX1-HEK293, BAM8-22 calcium flux, Fluo-4; stronger effect = lower value;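 active = remaining agonist calcium response no higher than 100% minus 3 SD of agonist-only control wells, with starting fluorescence near control levels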;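 note: agonist BAM8-22 given at a near maximal EC90 to ECmax level; peak minus minimum fluorescence divided by baseline after agonist addition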
HEK293 Ca flux = MrgX1 antagonist counter-screen hit in parental HEK293 cells | fluorescence ratio F(max-min)/F0 at 10 µM | shares compounds with MrgX1 antag | hit rate 2% among 4,000 | Fluo-4 calcium fluorescence, FDSS;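 active = duplicate-averaged calcium fluorescence ratio at least three times the standard deviation of buffer wells, a nonspecific response in parental cells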
HEK293 Ca counter = counter-screen for MrgX1 allosteric activators: effect in parental HEK293 cells; shares compounds with MrgX1 antag; parental HEK293 calcium flux, Fluo-4 fluorescence ratio; stronger effect = higher value; fluorescence ratio F(max-min)/F0 at 10 µM; hit rate 0.4% among 4,000;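 active = calcium fluorescence ratio, averaged over duplicates, at least 3 SD of the buffer-well ratio, meaning a nonspecific response in receptor-free cells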;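 note: untransfected parental HEK293 lacking MrgX1 used as counterscreen for MrgX1 allosteric activators; fluorescence change taken during the second addition on a kinetic imager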
HEK293 Ca cntr2 = counter-screen for MrgX1 activators: effect in parental HEK293 cells | Fluo-4 calcium fluorescence (FDSS); stronger effect = higher value | shares compounds with MrgX1 antag | hit rate 8.7% among 4,000 | fluorescence ratio F(max-min)/F0 at 10 µM;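 active = calcium fluorescence ratio at least three times the spread of buffer wells, meaning a non-specific response in parental cells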
Starred values were filed as active, the others as inactive; i = inactive; x = not tested or not shown.

SMILES	MrgX1 ag	RGS4 pot	MrgX1 antag	RGS4 inh	MrgX1 allo act	MrgX1 ant reconf	HEK293 Ca flux	HEK293 Ca counter	HEK293 Ca cntr2
Cc1c(OCC(=O)N2CCC(C(=O)NCCCC(=O)O)CC2)ccc2c1oc(=O)c1ccccc12	i	i	i	i	i	x	x	x	x
CC(NC(=O)c1ccc2c(c1)OCO2)C1CCCO1 (stereo unspecified)	i	i	i	i	i	x	x	x	x
Cc1ccc2c(n1)CC(C)(C)CC2=O	i	i	i	i	i	x	x	x	x
CCN(CC)CCNc1nc2c(c(=O)n(C)c(=O)n2C)n1C/C=C(/C)Cl	i	i	-4.64*	i	i	i	i	i	i
COC(=O)c1ccc(N2CCOCC2)c(NC(=O)c2cccnc2)c1	i	i	i	i	i	x	x	x	x
Cc1ccc(C2=NS(=O)(=O)N(C)C(C(=O)NCc3ccccc3)=C2)cc1	i	i	i	i	i	x	x	x	x
COc1ccc(NC(=O)CCOc2ccccc2C)cc1S(=O)(=O)N1CCCCC1	i	i	-5.39*	i	i	i	i	i	i
N=c1c(-c2nc3ccccc3[nH]2)cc(C(=O)c2ccco2)nn1-c1ccccc1	i	i	i	i	i	x	x	x	x
COc1ccc(N=Cc2cc3c(cc2O)OC(N)=C(C#N)C3c2ccccc2)cc1 (stereo unspecified)	i	i	-5.93*	i	i	i	i	i	i
O=C(CNC(=O)c1ccccc1F)OCc1csc(-c2ccccc2)n1	i	i	-5.03*	i	i	i	i	i	i
CSc1nc2c(c(-c3ccccc3)c1C#N)CCC2	i	i	-6.5*	i	i	i	i	i	i
COc1ccc(C2CC(C(F)(F)F)n3nc(C(=O)O)c(Cl)c3N2)cc1OC (stereo unspecified)	i	i	-4.54*	i	i	i	i	i	i
Cc1cc(C(=O)N/N=C/C=C/c2ccc([N+](=O)[O-])cc2)n[nH]1	i	i	i	i	i	x	x	x	x
Clc1ccc2nnnc(-c3ccccc3)c2c1	i	i	-4.56*	i	i	i	i	i	i
O=C(CSc1nc(-c2ccccc2)c(-c2ccccc2)o1)NCCCO	i	i	i	i	i	x	x	x	x
COc1ccc2cc(C(=O)C3CCCN(C(=O)c4cncs4)C3)ccc2c1 (stereo unspecified)	i	i	i	i	i	x	x	x	x
O=C1/C(=C/c2cccs2)SC(=S)N1NS(=O)(=O)c1ccccc1	i	i	i	i	i	x	x	x	x
COC(=O)c1ccc(NC(=O)CN2CCN(c3ccccc3)CC2)cc1	i	i	-6.69*	i	i	i	i	i	i
O=[N+]([O-])c1cnc2ccccc2c1	i	i	i	i	i	x	x	x	x
Cc1ccnc(NC(=O)COc2ccc3c(c2)CCC3)c1	i	i	i	i	i	x	x	x	x
FC(F)C(F)(F)c1cc(-c2ccc(Cl)cc2)n[nH]1	i	i	-6.71*	i	i	i	i	i	i
CCN1CCN(CCNC(=O)c2ccc(/C=C3\Sc4ccccc4N(Cc4ccccc4F)C3=O)cc2)CC1	i	-7.05*	-13.3*	i	i	i	i	i	i
